Data taken from ChEMBL document CHEMBL4819122, “Novel 4-(piperazin-1-yl)quinolin-2(1H)-one bearing thiazoles with antiproliferative activity through VEGFR-2-TK inhibition” (Bioorg Med Chem, 2021).
The source made the active and inactive calls. The calls are words filed in the database; no cut-off is given here.

Tests used:
[1] = tested on: T47D; assay: Cytotoxicity against human T47D cells assessed as reduction in cell viability after 3 hrs by MTT assay
[2] = tested on: T47D; assay: Cytotoxicity against human T-47D assessed as growth inhibition at 10 uM by NCI protocol relative to control; assay type: functional; conditions: read-out: GI
Summary of the method: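 Run by the NCI under its standard protocol: one dose of 10 μM against a sixty-line panel from nine human tumour tissues. Result given as percent growth inhibition of treated cells relative to untreated cells.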

[3] = tested on: EKVX; assay: Cytotoxicity against human EKVX assessed as growth inhibition at 10 uM by NCI protocol relative to control; assay type: functional; conditions: read-out: GI
Summary of the method: (§1)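 Run by NCI as a single-dose screen at 10 μM across the sixty-cell-line panel, which covers nine human tumour tissue types. The read-out is percent growth inhibition of treated cells relative to untreated cells.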

[4] = tested on: Hs-578T; assay: Cytotoxicity against human HS 578T assessed as growth inhibition at 10 uM by NCI protocol relative to control; assay type: functional; conditions: read-out: GI; summary of the method: as §1
[5] = tested on: MDA-MB-435; assay: Cytotoxicity against human MDA-MB-435 assessed as growth inhibition at 10 uM by NCI protocol relative to control; assay type: functional, cell-based; summary of the method: as §1
[6] = tested on: A498; assay: Cytotoxicity against human A498 assessed as growth inhibition at 10 uM by NCI protocol relative to control; assay type: functional; conditions: read-out: GI; summary of the method: as §1
[7] = tested on: MCF10; assay: Cytotoxicity against human MCF10 cells assessed as reduction in cell viability after 3 hrs by MTT assay; conditions: MCF10, 3 h

Compound	IC50 [1]	inhibition of growth at 10 µM [2]	inhibition of growth at 10 µM [3]	inhibition of growth at 10 µM [4]	growth inhibition (GI) [5]	inhibition of growth at 10 µM [6]	IC50 [7]
O=c1cc(N2CCNCC2)c2cc(F)ccc2[nH]1	37.7 µM	10.5%	56.2%	19.6%	inactive	26%	
CC[C@@]1(O)C(=O)OCc2c1cc1n(c2=O)Cc2cc3ccccc3nc2-1 [CAMPTOTHECIN]							24.8 µM
